# pKi: −log10 of the molar value. Several values for one entry are separate records, joined by “and”; a condition that tells them apart may be missing. Equal entries are not always repeated. Entries after “also recorded” stand apart in the source; their conditions may differ.
# Tests used:
# pure porcine APN = settings: read-out: K i in enzymatic studies; cited from earlier work
# [1] = target: T1, APN in rat brain membranes (Rattus norvegicus, UniProt P15684); assay: Competition with [125I]RB 129 binding on rat brain membranes; settings: for inhibition of specific [125I]RB 129 binding (qualitative): rat brain membranes
# T1 sequence (P15684 1-965): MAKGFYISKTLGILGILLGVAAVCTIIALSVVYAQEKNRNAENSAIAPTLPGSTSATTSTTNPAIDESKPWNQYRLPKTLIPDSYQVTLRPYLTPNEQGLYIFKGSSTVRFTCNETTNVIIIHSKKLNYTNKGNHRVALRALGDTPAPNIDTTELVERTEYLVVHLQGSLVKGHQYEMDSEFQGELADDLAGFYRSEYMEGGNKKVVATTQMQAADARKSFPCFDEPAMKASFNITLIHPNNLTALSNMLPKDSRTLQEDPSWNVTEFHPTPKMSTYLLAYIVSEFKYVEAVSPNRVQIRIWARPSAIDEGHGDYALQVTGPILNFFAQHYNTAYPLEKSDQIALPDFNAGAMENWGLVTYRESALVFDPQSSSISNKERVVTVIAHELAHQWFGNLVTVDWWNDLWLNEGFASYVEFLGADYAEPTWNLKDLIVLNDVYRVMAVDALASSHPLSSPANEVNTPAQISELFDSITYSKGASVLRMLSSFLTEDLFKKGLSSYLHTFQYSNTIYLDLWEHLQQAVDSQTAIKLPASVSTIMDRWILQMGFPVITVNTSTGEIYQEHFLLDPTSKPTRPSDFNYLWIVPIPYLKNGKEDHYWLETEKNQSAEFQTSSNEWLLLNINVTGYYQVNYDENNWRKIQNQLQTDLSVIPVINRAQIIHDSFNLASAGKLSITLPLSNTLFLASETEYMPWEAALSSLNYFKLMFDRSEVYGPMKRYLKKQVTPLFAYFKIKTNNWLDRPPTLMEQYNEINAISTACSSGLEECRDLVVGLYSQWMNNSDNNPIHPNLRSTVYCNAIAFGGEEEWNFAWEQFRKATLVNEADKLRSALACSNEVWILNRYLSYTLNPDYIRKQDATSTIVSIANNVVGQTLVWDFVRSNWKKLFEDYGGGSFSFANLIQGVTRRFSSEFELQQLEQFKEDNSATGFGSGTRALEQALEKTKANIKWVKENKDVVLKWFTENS
# recombinant pig APN [2] = target: T2, recombinant pig APN (Sus scrofa, UniProt P15145); format: binding; settings: transfected COS-7 cell membranes
# T2 sequence (P15145 1-963): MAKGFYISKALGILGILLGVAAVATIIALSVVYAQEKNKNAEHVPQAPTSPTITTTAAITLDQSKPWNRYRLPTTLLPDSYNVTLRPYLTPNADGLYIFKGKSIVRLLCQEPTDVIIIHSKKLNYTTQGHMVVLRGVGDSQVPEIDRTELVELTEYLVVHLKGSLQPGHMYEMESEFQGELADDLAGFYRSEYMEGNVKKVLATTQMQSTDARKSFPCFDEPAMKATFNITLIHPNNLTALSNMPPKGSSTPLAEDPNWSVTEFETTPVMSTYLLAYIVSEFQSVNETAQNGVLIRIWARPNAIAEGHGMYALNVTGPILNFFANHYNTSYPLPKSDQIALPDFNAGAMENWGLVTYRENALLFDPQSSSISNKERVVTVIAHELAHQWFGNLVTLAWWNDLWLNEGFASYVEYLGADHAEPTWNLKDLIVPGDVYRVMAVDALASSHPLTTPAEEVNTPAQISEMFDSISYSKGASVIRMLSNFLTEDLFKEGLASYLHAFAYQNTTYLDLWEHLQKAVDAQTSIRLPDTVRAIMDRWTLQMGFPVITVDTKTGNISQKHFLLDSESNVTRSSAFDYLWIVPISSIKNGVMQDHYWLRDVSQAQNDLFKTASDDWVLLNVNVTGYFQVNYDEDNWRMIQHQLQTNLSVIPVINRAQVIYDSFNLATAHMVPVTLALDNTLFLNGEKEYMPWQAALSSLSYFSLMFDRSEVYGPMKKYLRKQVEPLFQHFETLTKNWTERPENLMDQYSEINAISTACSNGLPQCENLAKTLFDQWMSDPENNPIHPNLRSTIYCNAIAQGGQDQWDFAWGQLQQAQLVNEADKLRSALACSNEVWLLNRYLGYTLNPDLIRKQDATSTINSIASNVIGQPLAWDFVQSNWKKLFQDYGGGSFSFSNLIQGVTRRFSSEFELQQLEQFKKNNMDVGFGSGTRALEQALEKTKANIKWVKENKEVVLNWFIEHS
# NEP = settings: read-out: K i for NEP; enzymatic assay; cited from earlier work
# recombinant pig APN [3] = target: T2, recombinant pig APN; format: binding
# Outline: (§1)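 Pig APN cDNA, wild-type or E350A, in pcDNA3 was electroporated (50 μg per 10×10^6 cells) into COS-7 cells grown in DMEM with 10% FCS, then kept 48 h at 37°C. Membranes (100 000×g) were resuspended in 50 mM Tris–HCl pH 7.4 with 0.02% bacitracin, 50–100 μg protein/tube. Saturation used 0.075–8 nM [125I]RB 129 for 80 min at 35°C with thiorphan, 1 μM RB 129 for nonspecific binding, GF/B filtration and Scatchard analysis.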
# [4] = target: T1, APN in rat brain membranes; assay: [125I]RB 129 kinetic and saturation binding to rat brain membranes
# Outline: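 Rat brain minus cerebellum homogenised in 50 mM Tris–HCl pH 7.4, spun at 1000×g then 100 000×g; pellet resuspended in buffer with 0.02% bacitracin, 0.4–0.6 mg protein/ml. Incubations at 35°C with thiorphan. Kinetics used 100 pM [125I]RB 129, with dissociation started by 1 μM unlabeled RB 129 after 120 min. Saturation ran 0.075–8 nM for 80 min. Nonspecific binding defined with 1 μM RB 129; bound ligand collected on GF/B filters.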
# APN mutant E^350A = target: T3, APN mutant E^350A (Sus scrofa, UniProt P15145, E350A); assay: [125I]RB 129 binding to mutated APN expressed in COS-7 cells; design: species or system pig; settings: E^350A mutated APN in COS-7 cells
# T3 sequence (P15145 2-963 E350A): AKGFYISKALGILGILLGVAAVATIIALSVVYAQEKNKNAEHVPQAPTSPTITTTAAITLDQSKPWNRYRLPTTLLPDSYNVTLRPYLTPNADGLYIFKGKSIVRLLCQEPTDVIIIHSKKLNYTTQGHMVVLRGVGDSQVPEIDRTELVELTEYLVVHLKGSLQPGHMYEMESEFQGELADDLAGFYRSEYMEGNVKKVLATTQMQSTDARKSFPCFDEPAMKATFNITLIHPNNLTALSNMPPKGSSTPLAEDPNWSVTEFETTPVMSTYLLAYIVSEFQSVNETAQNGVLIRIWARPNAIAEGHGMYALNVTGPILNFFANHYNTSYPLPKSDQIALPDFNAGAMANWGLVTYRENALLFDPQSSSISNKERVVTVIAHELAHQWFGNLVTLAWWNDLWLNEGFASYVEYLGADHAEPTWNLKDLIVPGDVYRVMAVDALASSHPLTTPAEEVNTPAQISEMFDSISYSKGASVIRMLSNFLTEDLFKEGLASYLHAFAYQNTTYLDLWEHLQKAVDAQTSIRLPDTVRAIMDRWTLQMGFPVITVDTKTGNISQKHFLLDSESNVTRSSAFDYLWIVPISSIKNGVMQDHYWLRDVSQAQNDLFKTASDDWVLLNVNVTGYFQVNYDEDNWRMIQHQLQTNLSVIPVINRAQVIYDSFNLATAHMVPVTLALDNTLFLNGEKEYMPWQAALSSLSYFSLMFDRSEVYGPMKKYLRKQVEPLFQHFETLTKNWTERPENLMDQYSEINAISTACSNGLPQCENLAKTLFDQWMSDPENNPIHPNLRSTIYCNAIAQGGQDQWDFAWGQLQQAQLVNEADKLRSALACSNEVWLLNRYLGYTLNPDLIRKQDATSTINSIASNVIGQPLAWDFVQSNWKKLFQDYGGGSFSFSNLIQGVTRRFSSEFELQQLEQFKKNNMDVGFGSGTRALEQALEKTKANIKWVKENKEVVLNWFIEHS
# Outline: as §1
smiles,measurement,setting,value
NC(CS)Cc1ccccc1 (stereo not shown) [Phe‐thiol],pKi,pure porcine APN,7.92
same,inhibition of specific [125I]RB 129 binding (qualitative),[1],concentration‐dependent inhibition
"C[C@H](N)P(=O)(O)C[C@@H](Cc1ccccc1)C(=O)N[C@@H](Cc1ccc(O)c(I)c1)C(=O)O [RB 129, 2(S)‐benzyl‐3‐[hydroxy(1′(R)‐aminoethyl)phosphinyl]propanoyl‐L‐3‐iodotyrosine]",inhibition of specific [125I]RB 129 binding (qualitative),recombinant pig APN [2],concentration‐dependent inhibition
same,pKi,NEP,7.63
same,inhibition of specific [125I]RB 129 binding (qualitative),[1],concentration‐dependent inhibition
O=C(CC(Cc1ccccc1)C(=O)N[C@@H](Cc1ccccc1)C(=O)O)NO (stereo partly shown) [RB 38A],inhibition of specific [125I]RB 129 binding (qualitative),recombinant pig APN [2],concentration‐dependent inhibition
same,pKi,pure porcine APN,6.92
same,fold lower affinity in rat brain binding versus enzymatic assay,[1]; rat brain membrane K i vs enzymatic K i on porcine APN,more than 10 fold
same,inhibition of specific [125I]RB 129 binding (qualitative),[1],concentration‐dependent inhibition
"C[C@H](N)P(=O)(O)C[C@@H](Cc1ccccc1)C(=O)N[C@@H](Cc1ccc(O)c([125I])c1)C(=O)O [[^125I]RB 129, 2(S)‐benzyl‐3‐[hydroxy(1′(R)‐aminoethyl)phosphinyl]propanoyl‐L‐3‐[^125I]iodotyrosine]",specific binding at routine protein concentration,recombinant pig APN [3]; 50–100 μg/ml recombinant APN protein,80–98%
same,specific binding at the K d value,recombinant pig APN [3]; recombinant APN in COS-7 cells,~92%
same,maximal capacity of binding sites (B max),recombinant pig APN [3]; recombinant APN wild-type in COS-7 cells,650±67 fmol/mg of protein
same,"association rate constant, k +1","[4]; 100 pM ligand, 35°C, rat brain membranes",1.58e+06 M⁻¹ s⁻¹
same,incubation time to reach binding equilibrium,"[4]; 100 pM, 35°C",80 min
same,specific binding at routine protein concentration,[4]; 0.4–0.6 mg/ml rat brain membrane protein,80–98%
same,dissociation rate constant (k −1),"[4]; dissociation initiated with 1 μM unlabeled RB 129, 35°C",0.022 min⁻¹
same,specific binding at the K d value,[4]; rat brain homogenates,95%
same,maximal capacity of binding sites (B max),"[4]; saturation, rat brain homogenates",722±88 fmol/mg of protein and 722 fmol/mg of protein
same,specific binding on mutated APN,APN mutant E^350A,No specific binding; also recorded: non‐measurable specific binding
